ChEMBL document CHEMBL3124889, “Synthesis, spectroscopic, and photophysical characterization and photosensitizing activity toward prokaryotic and eukaryotic cells of porphyrin-magainin and -buforin conjugates” (J Med Chem, 2014)
The source made the active and inactive calls. No cut-off for these calls is given here. Where a SMILES comes first, the peptide text is derived from it. [ ]: non-standard residue; d: D form. The star is where a group is joined. Benzoyl(4-TriPhPorphyrinyl) = O=C(c1ccc(-c2c3nc(c(-c4ccccc4)c4ccc([nH]4)c(-c4ccccc4)c4nc(c(-c5ccccc5)c5ccc2[nH]5)C=C4)C=C3)cc1)*; X1 = C[n+]1ccc(-c2c3nc(c(-c4cc[n+](C)cc4)c4ccc([nH]4)c(-c4cc[n+](C)cc4)c4nc(c(-c5ccc(C(=O)*)cc5)c5ccc2[nH]5)C=C4)C=C3)cc1; His(π-Me) = Cn1cncc1C[C@H](N)C(=O)O

Experiments:
[1] = Drug uptake in human HFFF2 cells assessed as increase in red fluorescence at 5 uM incubated for 60 to 3 hrs mins followed by irradiated with 13.5 J cm'-2 of blue light by fluorescence microscopic analysis; type: ADME, cell-based; conditions: hfff2, 5 µM
[2] = Drug uptake in human HFFF2 cells assessed as increase in red fluorescence at 5 uM incubated for 60 to 3 hrs mins followed by irradiated with 13.5 J cm'-2 of blue light by flow cytometry; type: ADME, cell-based; conditions: hfff2, 5 µM
[3] = Photoinactivation of human HFFF2 cells incubated for 60 mins followed by irradiated with 13.5 J cm'-2 of blue light; type: cell-based; conditions: HFFF2, light or radiation study, 1 h
[4] = Drug uptake in human HFFF2 cells assessed as increase in red fluorescence at 5 uM incubated for 60 to 3 hrs mins followed by irradiated with 13.5 J cm'-2 of blue light measured after drug washout by flow cytometry; type: ADME, cell-based; conditions: hfff2, 5 µM
[5] = Drug uptake in human HFFF2 cells in assessed as increase in red fluorescence at 5 uM incubated for 60 to 3 hrs mins by flow cytometry; type: ADME, cell-based; conditions: hfff2, 5 µM
[6] = Drug uptake in human HFFF2 cells assessed as increase in red fluorescence at 5 uM incubated for 60 mins followed by irradiated with 13.5 J cm'-2 of blue light by flow cytometry; type: ADME, cell-based; conditions: hfff2, 1 h
[7] = Photoinactivation of human HFFF2 cells at 5 uM incubated for 60 mins followed by irradiated with 13.5 J cm'-2 of blue light; type: cell-based; conditions: hfff2, 1 h
How it was run: (§1)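 HFFF2 fibroblasts were grown in DMEM with 10% FBS at 37 °C and 5% CO2, seeded at 7 × 10^3 cells/well and grown 48 h. Cells were incubated 60 min in the dark with PS in medium with 3% FBS, washed twice with PBS containing Ca2+/Mg2+, and irradiated in PBS with 13.5 J cm−2 of blue light. After 24 h in 10% FBS medium, viability was read by MTS (1.5 h, A492) as % of untreated control.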

Staphylococcus aureus [8] = assay: Drug uptake in methicillin-resistant Staphylococcus aureus ATCC BAA-44 assessed as increase in red fluorescence at 1.5 uM incubated for 60 mins measured after drug washout by flow cytometry; type: ADME, organism-based; conditions: in vivo, 1 h
How it was run: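 Stationary-phase overnight BHI cultures (37 °C) were washed twice and resuspended in PBS (pH 7.3) at ~2 × 10^7 cells/mL. They were then analysed by flow cytometry for cell-associated red porphyrin fluorescence, either unwashed or after three PBS washes (10 000g, 5 min). Cells without PS set the background fluorescence.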

Escherichia coli [9] = assay: Drug uptake in Escherichia coli ATCC 25922 assessed as increase in red fluorescence at 5 uM incubated for 60 mins by flow cytometry; type: ADME, organism-based; conditions: in vivo, 1 h
How it was run: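 Stationary-phase cells grown overnight in BHI at 37 °C, washed twice, resuspended in PBS pH 7.3 at ~2 × 10^7 cells/mL. Exposed to PS in the dark at room temperature for 60 min, then analysed directly or after three PBS washes (centrifugation at 10 000g for 5 min). Read-out is cell-associated porphyrin red fluorescence by flow cytometry; background taken from cells without PS.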

[10] = Solubility of the compound in water; type: physicochemical; conditions: buffer
[11] = Photoinactivation of human HFFF2 cells at 3 uM incubated for 60 mins followed by irradiated with 13.5 J cm'-2 of blue light; type: cell-based; conditions: hfff2, 1 h; how it was run: as §1
Escherichia coli [12] = assay: Photoinactivation of Escherichia coli ATCC 25922 assessed as log reduction of CFU at 15 uM incubated for 60 mins followed by irradiated with 13.5 J cm'-2 of blue light measured after drug washout; type: functional
How it was run: (§2)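 Stationary-phase overnight BHI cultures (37 °C) were washed and resuspended in PBS (pH 7.3) at ~2 × 10^7 cells/mL, then incubated with PS in the dark at rt for 60 min. Suspensions were left unwashed or washed three times with PBS. They were irradiated with blue light (390–460 nm, 15.2 mW cm−2) to 13.5 J cm−2. Serial 10-fold dilutions were plated in duplicate on BHI agar and cfu counted after overnight growth at 37 °C. Experiments were repeated at least three times.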

Staphylococcus aureus [13] = assay: Photoinactivation of methicillin-resistant Staphylococcus aureus ATCC BAA-44 at 0.5 to 1 uM incubated for 60 mins followed by irradiated with 13.5 J cm'-2 of blue light; type: functional, organism-based; how it was run: as §2
Escherichia coli [14] = assay: Photoinactivation of Escherichia coli ATCC 25922 assessed as log reduction of CFU at 5 uM incubated for 60 mins followed by irradiated with 13.5 J cm'-2 of blue light measured after drug washout; type: functional
How it was run: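 Overnight BHI cultures (37 °C, stationary phase) washed and resuspended in PBS pH 7.3 at ~2 × 10^7 cells/mL. Incubated with increasing PS concentrations for 60 min in the dark at room temperature. Serial 10-fold dilutions plated in duplicate on BHI agar for CFU; at least three independent experiments.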

SMILES: CC[C@H](C)[C@H](NC(=O)[C@H](Cc1ccc(O)cc1)NC(=O)[C@@H](NC(=O)[C@@H]1CCCN1C(=O)[C@H](CCCNC(=N)N)NC(=O)[C@H](CC(N)=O)NC(=O)[C@H](CC(N)=O)NC(=O)CNC(=O)c1ccc(-c2c3nc(c(-c4ccccc4)c4ccc([nH]4)c(-c4ccccc4)c4nc(c(-c5ccccc5)c5ccc2[nH]5)C=C4)C=C3)cc1)C(C)C)C(=O)N1CCC[C@H]1C(=O)N[C@@H](CCC(N)=O)C(=O)N1CCC[C@H]1C(=O)N[C@@H](CCCNC(=N)N)C(=O)N1CCC[C@H]1C(=O)N1CCC[C@H]1C(=O)N[C@@H](Cc1cnc[nH]1)C(=O)N1CCC[C@H]1C(=O)N[C@@H](CCCNC(=N)N)C(=O)N[C@@H](CC(C)C)C(=O)O ({Benzoyl(4-TriPhPorphyrinyl)}-GNNRPVYIPQPRPPHPRL-OH)
- Drug uptake [1]: Active
- Drug uptake [2]: Active
- IC50 [3]: 21 nM
- Drug uptake [4]: Active
- Drug uptake [5]: Active

SMILES: CC[C@H](C)[C@H](NC(=O)[C@H](Cc1ccc(O)cc1)NC(=O)[C@@H](NC(=O)[C@@H]1CCCN1C(=O)[C@H](CCCNC(=N)N)NC(=O)[C@H](CC(N)=O)NC(=O)[C@H](CC(N)=O)NC(=O)CNC(=O)c1ccc(-c2c3nc(c(-c4cc[n+](C)cc4)c4ccc([nH]4)c(-c4cc[n+](C)cc4)c4nc(c(-c5cc[n+](C)cc5)c5ccc2[nH]5)C=C4)C=C3)cc1)C(C)C)C(=O)N1CCC[C@H]1C(=O)N[C@@H](CCC(N)=O)C(=O)N1CCC[C@H]1C(=O)N[C@@H](CCCNC(=N)N)C(=O)N1CCC[C@H]1C(=O)N1CCC[C@H]1C(=O)N[C@@H](Cc1cncn1C)C(=O)N1CCC[C@H]1C(=O)N[C@@H](CCCNC(=N)N)C(=O)N[C@@H](CC(C)C)C(=O)O (X1-GNNRPVYIPQPRPP[His(π-Me)]PRL-OH)
- Drug uptake [1]: Not Active
- Drug uptake [2]: Active
- IC50 [3]: 9 nM
- Drug uptake [4]: Active
- Drug uptake [5]: Active

SMILES: O=C(O)c1ccc(-c2c3nc(c(-c4ccccc4)c4ccc([nH]4)c(-c4ccccc4)c4nc(c(-c5ccccc5)c5ccc2[nH]5)C=C4)C=C3)cc1
- Drug uptake [6]: Active
- Drug uptake [1]: Not Active
- Activity [7]: Toxic
- Drug uptake (Staphylococcus aureus [8]): Not Active
- Drug uptake [2]: Active
- Drug uptake (Escherichia coli [9]): Not Active
- IC50 [3]: 1270 nM
- solubility [10]: Insoluble
- Drug uptake [4]: Active
- Drug uptake [5]: Active
- Activity [11]: Toxic

SMILES: C[n+]1ccc(-c2c3nc(c(-c4cc[n+](C)cc4)c4ccc([nH]4)c(-c4ccc(C(=O)O)cc4)c4ccc([nH]4)c(-c4cc[n+](C)cc4)c4nc2C=C4)C=C3)cc1
- Drug uptake [6]: Active
- Drug uptake [1]: Not Active
- CFU/ml (Escherichia coli [12]): 1 log reduction
- Activity [7]: Toxic
- Drug uptake (Staphylococcus aureus [8]): Not Active
- Drug uptake [2]: Active
- Activity (Staphylococcus aureus [13]): Active
- Drug uptake (Escherichia coli [9]): Not Active
- IC50 [3]: 230 nM
- Activity (Escherichia coli [14]): Active
- Drug uptake [4]: Active
- Drug uptake [5]: Active
- Activity [11]: Toxic
